A selection: hits, their analogues and other compounds. The true share with any hit is near 1%.
XiGFP reactiv – activators of inactive X chromosome reactivation, primary screen, imaging, XiGFP fibroblasts, GFP high-content imaging, set 2. XiGFP mouse fibroblasts, % GFP-positive cells imaging, 3 d; cells co-treated with 5-aza-dC sensitizer; scaled so ellipticine positive control = 100%. activation, % at 7.58 µM. 360,000 tested, 0.055% active;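 active means mean normalized replicate activation at least 10% and every replicate at or above 10%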
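System: 68-5-11 XiGFP fibroblast line | Buffer or medium: DMEM containing 5-aza-dC | Compound: Single point | Times: Compounds 3 days, fix/stain 15 min at room temperature | Benchmarks: Positive control ellipticine, 6 µM final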
GSIS activator – GLuc luminescence reporter in INS-1E cells, primary screen for activators of glucose-dependent secretion of insulin; INS-1E GLuc reporter insulin secretion, 2-3 h; activation, % at 16.6 µM; 370,000 tested, 0.61% active;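 active means lowest replicate activation of at least 40%, so every replicate reaches that level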
GAA850 FXN act – FXN promoter activators, primary screen, cell-based, luciferase luminescence, HEK293 lucGAA850. HEK293 lucGAA850 FXN promoter luciferase reporter, 24 h; percent of 10 µM SAHA response. activation, % at 6 µM. 360,000 tested, 0.56% active. AID 540364, 2011;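 active means activation above the average of all compounds screened plus 3 SD, cutoff fixed separately per campaign, cut at about 7.5% in these data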
CaV13 FRET inh – Disruptors of the CACNA1D IQ motif to Ca2+-dependent inactivation inhibitor domain association, primary screening, Förster resonance energy transfer in intact living …. 340,000 tested, 0.098% active. HEK cells, CFP/YFP FRET ICDI-IQ, plate reader, 10 min; percent FRET-ratio fall versus neutral wells. inhibition, % at 12.3 µM;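 active means mean replicate inhibition of at least 30% and at least 1% of replicates passing that level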
Each line names hits and unclear results; the compound was inactive in the other large screens.

C[C@@H]1CCCCO[C@@H](CN(C)Cc2ccccc2)[C@@H](C)CN([C@@H](C)CO)C(=O)c2cc(NC(=O)Nc3ccc(F)cc3)ccc2O1	none (no result: GAA850 FXN act, CaV13 FRET inh)
Cc1ccc(-c2cn3nc(-c4ccccc4)c(-c4ccccc4)nc3n2)cc1	XiGFP reactiv 78
COc1ccc(COc2ccccc2C(=O)NCc2ccccc2)cc1F	XiGFP reactiv 23
CCOC(=O)c1sc2ncn(/N=C/c3ccc(O)cc3)c(=O)c2c1C	none
COc1ccc(C(=O)NNC(=O)c2ccccn2)cc1	none
Cc1nnc(N2C(=O)c3cccc4c([N+](=O)[O-])ccc(c34)C2=O)s1	XiGFP reactiv 27
CN(C)C(=O)CSc1nc2ccc(C(=O)c3ccccc3)cc2[nH]1	CaV13 FRET inh 62
CC(C)(C)C(=O)Nc1ccc(C(=O)OC2CCCCC2)cc1	GAA850 FXN act 10 (no result: XiGFP reactiv, CaV13 FRET inh)
O=C1c2cccc3c([N+](=O)[O-])ccc(c23)C(=O)N1Cc1cccnc1	XiGFP reactiv 20
CCc1nc(N)nc2c1C(=O)CC(C)(C)C2	GSIS activator 70 (no result: XiGFP reactiv)
Cc1cc(C)c2nc(SCC(=O)NCCN3C(=O)CSC3=O)cc(C)c2c1	none
COc1ccc(N2CCN(C(c3cccs3)C(C)NC(=O)C(=O)N3CCOCC3)CC2)cc1 (configuration not stated)	GSIS activator 79
Cc1cccc(OCC(=O)NNC(=O)Cn2c(=O)cnc3ccccc32)c1	none
Cc1noc(C)c1NC(=O)N(C)C[C@@H]1OCCCC[C@H](C)Oc2ccc(NC(=O)Nc3ccc(C(F)(F)F)cc3)cc2C(=O)N([C@@H](C)CO)C[C@@H]1C	none (no result: GAA850 FXN act, CaV13 FRET inh)
CCOC(=O)N1CCN(C(=O)COc2ccccc2OC)CC1	GSIS activator 62 (no result: XiGFP reactiv)
CN1C(=O)c2cc(NC(=O)Cc3ccccc3)ccc2OC[C@H]2O[C@@H](CC(=O)O)CC[C@H]21	none (no result: GAA850 FXN act, CaV13 FRET inh)
CCOC(=O)C1=NN(C(=O)Nc2cccc(C(F)(F)F)c2)C2C(=O)N(c3cccc(C(F)(F)F)c3)C(=O)C12 (configuration not stated)	GSIS activator 100 (no result: XiGFP reactiv)
CC(=O)Nc1ccc(NC(=O)CNC(=O)c2sc3ccccc3c2Cl)cc1	none
CCOc1ccc(CCNC(=O)COC(=O)/C=C/c2ccc(OC)c(OC)c2)cc1OCC	none
CN1CC(=O)N2[C@H]3c4ccccc4OC[C@@H]3[C@H](c3ccccc3)[C@]2(C)C1=O	none
O=C(c1ccc2c(c1)OCO2)N1CCN(S(=O)(=O)c2ccccc2)CC1	GSIS activator 46
CCCC(=O)Nc1ccc2c(c1)C(=O)N(C)C[C@@H](OC)[C@H](C)CN(Cc1cncnc1)[C@@H](C)CO2	none (no result: GAA850 FXN act, CaV13 FRET inh)
CCOc1cc(C(=O)O/N=C(\N)c2ccccn2)cc(OCC)c1OCC	none
O=C(NS(=O)(=O)c1ccc(Cl)s1)c1ccccc1	CaV13 FRET inh 46
COCCNC(=O)C[C@H]1CC[C@H]2[C@@H](COC[C@H](O)CN2C(=O)Nc2ccccc2OC)O1	none (no result: GAA850 FXN act, CaV13 FRET inh)
CC(C)(C)Nc1nc(SCc2ccccc2)nc(N2CCOCC2)n1	none (no result: XiGFP reactiv, GSIS activator)
CCCn1nc(C(=O)NC2CC2)c2ccccc2c1=O	GSIS activator 52
CC(C)NC(=O)N(C)C[C@H]1OCCCC[C@@H](C)Oc2ccc(N(C)C)cc2C(=O)N([C@@H](C)CO)C[C@H]1C	none (no result: GAA850 FXN act, CaV13 FRET inh)
COc1ccc(C[C@@H]2CCn3cc(nn3)COCCNC2=O)cc1	none (no result: GAA850 FXN act, CaV13 FRET inh)
COc1ccc(-c2ccc3c(c2)O[C@@H](CN(C)Cc2ccccc2C(=O)O)[C@@H](C)CN([C@H](C)CO)S3(=O)=O)cc1	none (no result: GAA850 FXN act, CaV13 FRET inh)
CO[C@@H]1CN(C)C(=O)c2cc(NC(=O)c3cccc(Oc4ccccc4)c3)ccc2OC[C@@H](C)NC[C@@H]1C	none (no result: GAA850 FXN act, CaV13 FRET inh)
Clc1ccc(-c2ccnc(Oc3ccc4ccccc4c3)n2)cc1	GSIS activator 114 (no result: XiGFP reactiv, CaV13 FRET inh)
CCOc1ncccc1C(=O)NNC(=O)c1ccccc1-n1cccc1	GSIS activator 54
CC(C)NC(=O)N(C)C[C@@H]1Oc2ccc(NS(=O)(=O)c3ccc(Cl)cc3)cc2C(=O)N([C@H](C)CO)C[C@H]1C	none (no result: GAA850 FXN act, CaV13 FRET inh)
O=C(Nc1ccc(C(=O)N2CCCC2)cc1)c1cccc(C(F)(F)F)c1	GSIS activator 48
O=C(N/N=C/c1ccc(Br)s1)c1ccc([N+](=O)[O-])cc1	XiGFP reactiv 97
C[C@@H]1CCCCO[C@@H](CN(C)S(=O)(=O)c2ccc(F)cc2)[C@H](C)CN([C@@H](C)CO)C(=O)c2cc(NC(=O)CCC(F)(F)F)ccc2O1	none (no result: GAA850 FXN act, CaV13 FRET inh)
CCOC(=O)CN(Cc1sccc1C)C(=O)Nc1ccc(OC)cc1OC	GSIS activator 42 (no result: XiGFP reactiv)
C[C@@H]1CN([C@H](C)CO)C(=O)c2cc(C3=CCCC3)cnc2O[C@@H]1CN(C)Cc1ccccc1	none (no result: GAA850 FXN act, CaV13 FRET inh)
C=C1[C@@H](O)[C@H](CC(C)C)N(Cc2ccccc2Br)S1(=O)=O	GSIS activator 45
COc1ccc(Cc2nc(-c3ccc(-n4cccc4)cc3)no2)cc1OC	GSIS activator 56
O=C([C@H]1[C@H](CO)[C@H]2Cn3c(ccc(-c4ccccc4)c3=O)[C@H]2N1Cc1cocn1)N1CCCCC1	none (no result: GAA850 FXN act, CaV13 FRET inh)
CC(C)C[C@H](NC(=O)c1[nH]cnc1C(=O)N[C@@H](C)c1ccccc1)C(=O)OC(C)(C)C	GSIS activator 88
CS(=O)(=O)c1nc(S(=O)(=O)c2ccc(Cl)cc2)c(N2CCCCCC2)s1	GSIS activator 47
CCCCOc1ccc(-c2nnn(CC(=O)c3c[nH]c4ccccc34)n2)cc1	GSIS activator 94 (no result: XiGFP reactiv)
Nc1ccc(C#Cc2ccc3c(=O)c4ccccc4oc3c2)cc1	CaV13 FRET inh 106 (no result: GSIS activator)
CN1C(=O)c2cc(NC(=O)c3ccc4c(c3)OCO4)ccc2OC[C@H]2O[C@H](CC(=O)O)CC[C@H]21	none (no result: GAA850 FXN act, CaV13 FRET inh)
COc1ccc(CNC(=O)C[C@@H]2CC[C@H]3[C@H](COc4ccc(NC(C)=O)cc4C(=O)N3C)O2)cc1	none (no result: GAA850 FXN act, CaV13 FRET inh)
COc1cc(C(=O)NCc2ccccc2)ccc1OC(F)F	none (no result: GSIS activator)
CNC[C@H]1Oc2ccc(NS(=O)(=O)c3ccc(OC)cc3)cc2CC(=O)N([C@H](C)CO)C[C@@H]1C	none (no result: GAA850 FXN act, CaV13 FRET inh)
CCOc1cc(OCC)cc(C(=O)Nc2cccnc2)c1	GSIS activator 41 (no result: XiGFP reactiv, CaV13 FRET inh)
C[C@@H]1CC2=C(C(=O)OC(C)(C)O2)[C@H](c2ccc(Cl)cc2)O1	GSIS activator 52 (no result: GAA850 FXN act)
COc1ccc(C(=O)Nc2ccccc2C(=O)NCc2cccnc2)cc1OC	GSIS activator 41 (no result: CaV13 FRET inh)
CCOc1ncccc1C(=O)Nc1cccc(S(=O)(=O)NC2=NCCC2)c1	GSIS activator 55
CO[C@@H]1CN(C)C(=O)c2ccc(NC(=O)Cc3ccccc3)cc2OC[C@@H](C)N(CC2CC2)C[C@@H]1C	none (no result: GAA850 FXN act, CaV13 FRET inh)
Cc1ccc(S(=O)(=O)Nc2ccc3c(c2)C(=O)N([C@H](C)CO)C[C@@H](C)[C@@H](CN(C)Cc2ccccc2)OCCCC[C@@H](C)O3)cc1	none (no result: GAA850 FXN act, CaV13 FRET inh)
CCOc1ncccc1C(=O)OCC(=O)NCCCc1ccccc1	GSIS activator 54
Clc1ccc(-c2ccnc(Oc3cc(Cl)ccc3Cl)n2)cc1	GSIS activator 85 (no result: XiGFP reactiv)
C[C@@H]1CCCCO[C@H](CN(C)S(=O)(=O)c2cccs2)[C@@H](C)CN([C@H](C)CO)C(=O)c2cc(NS(=O)(=O)c3ccccc3)ccc2O1	none (no result: GAA850 FXN act, CaV13 FRET inh)
CCOC(=O)c1oc2ccccc2c1NC(=O)COC	none (no result: XiGFP reactiv)
NS(=O)(=O)c1ccc(N2N=C(c3ccccc3)CC2c2ccccc2Br)cc1 (configuration not stated)	none

High-throughput results: PubChem BioAssay, several laboratories
